Where “and” joins values, the source holds several entries; their conditions need not be identical. Equal values may be shown once.
Assays:
Log P determination = conditions: n-octanol/water, Au by FAAS
E. faecium ATCC 700221 = assay: Broth microdilution MIC/MBC, E. faecium; format: cell-based, Enterococcus faecium; conditions: for MBC E. faecium ATCC 700221: value in parentheses; for MIC E. faecium ATCC 700221: value before the parentheses, two values = two repeats
In short: (§1)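 CLSI broth microdilution in cation-adjusted Mueller–Hinton broth. Log-phase cultures were diluted to 7.5 × 10^5 CFU/mL, then mixed 1:1 with 2-fold serial dilutions of gold complexes from DMSO or water stocks, in triplicate, and held 37 °C, 18 h, static. MIC: lowest concentration giving >90% inhibition by OD600 against medium-only and bacteria-only wells. […] E. coli ATCC 25922 quality control was checked each run with ciprofloxacin and […].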

S. aureus JE2 (USA300) = assay: Broth microdilution MIC/MBC, S. aureus; format: cell-based, Staphylococcus aureus; conditions: for MIC S. aureus JE2 (USA300): value before the parentheses, two values = two repeats; for MBC S. aureus JE2 (USA300): value in parentheses
In short: as §1

E. coli ATCC 25922 = assay: Broth microdilution MIC/MBC, E. coli; format: cell-based, Escherichia coli; conditions: for MIC E. coli ATCC 25922: value before the parentheses, two values = two repeats; for MBC E. coli ATCC 25922: value in parentheses
In short: as §1

P. aeruginosa NCTC 13437 = assay: Broth microdilution MIC/MBC, P. aeruginosa; format: cell-based, Pseudomonas aeruginosa; conditions: for MIC P. aeruginosa NCTC 13437: value before the parentheses, two values = two repeats; for MBC P. aeruginosa NCTC 13437: value in parentheses
In short: as §1

[1] = system: K. pneumoniae ATCC 700603; assay: Broth microdilution MIC/MBC, K. pneumoniae; format: cell-based, Klebsiella pneumoniae; conditions: for MIC K. pneumoniae ATCC 700603: value before the parentheses, two values = two repeats; for MBC K. pneumoniae ATCC 700603: value in parentheses; for fold enhancement of activity over auranofin, K. pneumoniae: vs auranofin
In short: as §1

A. baumannii NCTC 13420 = assay: Broth microdilution MIC/MBC, A. baumannii; format: cell-based, Acinetobacter baumannii; conditions: for MIC A. baumannii NCTC 13420: value before the parentheses, two values = two repeats; for MBC A. baumannii NCTC 13420: value in parentheses
E. cloacae NCTC 13405 = assay: Broth microdilution MIC/MBC, E. cloacae; format: cell-based, Enterobacter cloacae; conditions: for MIC E. cloacae NCTC 13405: value before the parentheses, two values = two repeats; for MBC E. cloacae NCTC 13405: value in parentheses; for fold enhancement of activity over auranofin, E. cloacae: vs auranofin
In short: as §1

A549 cells = assay: Cytotoxicity assay; format: cell-based, human; conditions: for IC50: read-out: IC50 against A549 cells, means ± SEM from two independent experiments
rat = conditions: cited from earlier work
all strains = assay: Broth microdilution, all strains taken together; format: cell-based; conditions: vs auranofin
Gram-negative strains = assay: Broth microdilution, Gram-negative strains taken together; format: cell-based; conditions: vs auranofin

SMILES	log P (Log P determination)	MBC E. faecium ATCC 700221 (E. faecium ATCC 700221) [µM]	MIC S. aureus JE2 (USA300) (S. aureus JE2 (USA300)) [µM]	MBC S. aureus JE2 (USA300) (S. aureus JE2 (USA300)) [µM]	MIC E. coli ATCC 25922 (E. coli ATCC 25922) [µM]	MBC E. coli ATCC 25922 (E. coli ATCC 25922) [µM]	MIC P. aeruginosa NCTC 13437 (P. aeruginosa NCTC 13437) [µM]	MBC P. aeruginosa NCTC 13437 (P. aeruginosa NCTC 13437) [µM]	MIC K. pneumoniae ATCC 700603 [1] [µM]	MBC K. pneumoniae ATCC 700603 [1] [µM]	MIC A. baumannii NCTC 13420 (A. baumannii NCTC 13420)	MBC A. baumannii NCTC 13420 (A. baumannii NCTC 13420) [µM]	MIC E. cloacae NCTC 13405 (E. cloacae NCTC 13405)	MBC E. cloacae NCTC 13405 (E. cloacae NCTC 13405)	IC50 (A549 cells) [µM]	rat acute oral LD50 (rat) [mg/kg]	MIC E. faecium ATCC 700221 (E. faecium ATCC 700221)	fold enhancement of activity over auranofin, K. pneumoniae [1]	fold enhancement of activity over auranofin, E. cloacae (E. cloacae NCTC 13405)	also measured
CC[PH](CC)(CC)[Au][S][C@@H]1O[C@H](COC(C)=O)[C@@H](OC(C)=O)[C@H](OC(C)=O)[C@H]1OC(C)=O [Compound 1, (2,3,4,6-Tetra-O-acetyl-1-thio-β-D-glucopyranosato)-(triethylphosphine) Gold(I), reference compound]	0.56	0.4	0.04	0.09	24	24	377	377	377	377	47 µM	47	189 µM	189 µM	11.3 ± 1.9	265	–	–	–	MBC E. faecium (E. faecium ATCC 700221; Table S1): 0.25 µg/mL; MIC E. faecium (E. faecium ATCC 700221; Table S1): 0.12 µg/mL; MBC S. aureus (S. aureus JE2 (USA300); Table S1): 0.06 µg/mL; MIC S. aureus (S. aureus JE2 (USA300); Table S1): 0.03 µg/mL; MBC E. coli (E. coli ATCC 25922; MIC/MBC): 16 µg/mL; MIC E. coli (E. coli ATCC 25922; MIC/MBC): 16 µg/mL; MIC K. pneumoniae ATCC 700603 ([1]; listed as Auranofin): 377 µM; MBC K. pneumoniae ATCC 700603 ([1]; listed as Auranofin): 377 µM; MBC A. baumannii (A. baumannii NCTC 13420; MIC/MBC): 32 µg/mL; MIC A. baumannii (A. baumannii NCTC 13420; MIC/MBC): 32 µg/mL; MIC A. baumannii NCTC 13420 (A. baumannii NCTC 13420; listed as Auranofin): 47 µM; MBC A. baumannii NCTC 13420 (A. baumannii NCTC 13420; listed as Auranofin): 47 µM
CC[PH](CC)(CC)[Au][S]c1ccc(N)cc1 [Compound 17, (4-Aminobenzenethiolato)(triethylphosphine) Gold(I)]	1.36	0.1	–	0.07	9	9	146	146	36	36	18 µM	18	36 µM	36 µM	–	–	0.02 µM	10	–	fold enhancement of activity over auranofin, all strains (all strains): up to 10; fold enhancement of activity over auranofin, E. faecium (E. faecium ATCC 700221; vs auranofin): more than 7
CC[P+](CC)(CC)[Au-][S]CCO [Compound 21, (2-Mercaptoethanolato)(triethylphosphine) Gold(I)]	1.19	0.6	0.03	0.03	10	10	41	41	20	20	10 µM	82	5 µM and 10 µM	82 µM	–	–	0.2 µM and 0.3 µM	19	19	fold enhancement of activity over auranofin, P. aeruginosa (P. aeruginosa NCTC 13437; vs auranofin): 9; cytotoxicity relative to auranofin (times less toxic) (A549 cells; A549 cells, vs auranofin): 1.6; fold enhancement of activity over auranofin, Gram-negative strains (Gram-negative strains): 5–19
CCP(CC)CC.[Au+].[Cl-] [Compound 25, (Triethylphosphine)gold Chloride]	1.74	0.7	–	0.2	23	23	92	183	46	46	–	23	23 µM	23 µM	–	79.0	–	–	–	–
CC(=O)OCC1O[C@@H]([S][Au-][P+](C)(C)C)C(OC(C)=O)[C@@H](OC(C)=O)[C@@H]1OC(C)=O (stereo partly drawn) [Compound 31, (2,3,4,6-Tetra-O-acetyl-1-thio-β-D-glucopyranosato)-(trimethylphosphine) Gold(I)]	0.35	0.8	0.1	0.2	6	6	101	101	13	13	–	101	3.1 µM and 3 µM	3.1 µM and 3 µM	20.6 ± 3.6	–	0.2 µM and 0.4 µM	30	60 and 61	–
C[PH](C)(C)[Au][S]CCO [Compound 40, (2-Mercaptoethanolato)(trimethylphosphine) Gold(I)]	−0.15	0.3	0.3	0.7	–	11	–	91	11	23	5.7 µM and 6 µM and 3 µM	23	2.9 µM and 3 µM	3 µM	35.1 ± 8.9	–	0.3 µM	34	65	MIC K. pneumoniae [1]: 11 μ/mL
